In ChEMBL document CHEMBL2176985 (J Med Chem, 2012):
The source made the active and inactive calls. The rule behind the calls is not given here.

Tests used:
[1] = Agonist activity at ganglionic nAChR; type: functional
[2] = biological target: T1, Acetylcholine receptor; alpha1/beta1/delta/gamma (Homo sapiens, UniProt P02708+P07510+P11230+Q07001); assay: Binding affinity to muscle type alpha1beta1gammadelta-nAChR; type: protein-complex assay, Muscle tissue
[3] = biological target: T1, Acetylcholine receptor; alpha1/beta1/delta/gamma; assay: Agonist activity at human alpha1beta1gammadelta nAChR expressed in human TE671/RD cells assessed as stimulation of 86Rb+ efflux preincubated for 10 mins by liquid scintillation counting; type: functional, cell-based
Mus musculus [4] = assay: Antidepressant activity in BALB/cJ mouse assessed as reduction of immobility time at 1 to 3 mg/kg, ip administered 30 mins before test measured over 6 mins trial by forced swim test; type: functional, organism-based
Mus musculus [5] = assay: Antidepressant activity in BALB/cJ mouse assessed as reduction of immobility time at 5 to 30 mg/kg, ip administered 30 mins before test measured over 6 mins trial by forced swim test; type: functional, organism-based
Mus musculus [6] = assay: Antidepressant activity in BALB/cJ mouse assessed as reduction of immobility time at 5 to 30 mg/kg, ip administered 30 mins before test measured over 6 mins trial by post hoc Fisher's LSD test; type: functional, organism-based
[7] = biological target: T1, Acetylcholine receptor; alpha1/beta1/delta/gamma; assay: Antagonist activity at human alpha1beta1gammadelta nAChR expressed in human TE671/RD cells assessed as inhibition of 86Rb+ efflux preincubated for 10 mins by liquid scintillation counting; type: functional, cell-based
Method in brief: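 Cells loaded with ⁸⁶Rb⁺ were pre-exposed to test drug for 10 min. […] Efflux was normalized to intracellular ⁸⁶Rb⁺ available at that step. Nonspecific efflux came from 100 µM mecamylamine or buffer. Inactivation IC50 was obtained by curve fit.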

[8] = biological target: Neuronal acetylcholine receptor; alpha4/beta4 (Rattus norvegicus) (UniProt P09483+P12392); assay: Displacement of [3H]Epibatidine from rat alpha4beta4 nAChR at 10 uM; type: protein-complex assay
[9] = biological target: Neuronal acetylcholine receptor; alpha3/beta2 (Rattus norvegicus, UniProt P04757+P12390); assay: Displacement of [3H]Epibatidine from rat alpha3beta2 nAChR; type: protein-complex assay
Sequence of Neuronal acetylcholine receptor; alpha3/beta2 (P04757 whole entry): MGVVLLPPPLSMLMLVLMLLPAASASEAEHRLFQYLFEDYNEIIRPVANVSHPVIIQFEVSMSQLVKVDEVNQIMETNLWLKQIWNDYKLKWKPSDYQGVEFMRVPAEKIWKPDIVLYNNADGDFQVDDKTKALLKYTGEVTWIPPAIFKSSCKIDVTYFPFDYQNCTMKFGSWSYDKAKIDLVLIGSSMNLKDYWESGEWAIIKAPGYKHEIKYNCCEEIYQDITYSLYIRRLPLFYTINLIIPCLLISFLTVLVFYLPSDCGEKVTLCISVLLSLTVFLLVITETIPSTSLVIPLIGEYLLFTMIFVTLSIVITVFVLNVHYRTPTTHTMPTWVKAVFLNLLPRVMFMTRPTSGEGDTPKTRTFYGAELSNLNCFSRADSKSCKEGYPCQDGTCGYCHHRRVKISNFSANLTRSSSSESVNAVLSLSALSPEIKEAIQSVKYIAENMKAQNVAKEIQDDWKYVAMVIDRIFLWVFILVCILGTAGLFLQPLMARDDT
Sequence of Neuronal acetylcholine receptor; alpha3/beta2 (P12390 whole entry): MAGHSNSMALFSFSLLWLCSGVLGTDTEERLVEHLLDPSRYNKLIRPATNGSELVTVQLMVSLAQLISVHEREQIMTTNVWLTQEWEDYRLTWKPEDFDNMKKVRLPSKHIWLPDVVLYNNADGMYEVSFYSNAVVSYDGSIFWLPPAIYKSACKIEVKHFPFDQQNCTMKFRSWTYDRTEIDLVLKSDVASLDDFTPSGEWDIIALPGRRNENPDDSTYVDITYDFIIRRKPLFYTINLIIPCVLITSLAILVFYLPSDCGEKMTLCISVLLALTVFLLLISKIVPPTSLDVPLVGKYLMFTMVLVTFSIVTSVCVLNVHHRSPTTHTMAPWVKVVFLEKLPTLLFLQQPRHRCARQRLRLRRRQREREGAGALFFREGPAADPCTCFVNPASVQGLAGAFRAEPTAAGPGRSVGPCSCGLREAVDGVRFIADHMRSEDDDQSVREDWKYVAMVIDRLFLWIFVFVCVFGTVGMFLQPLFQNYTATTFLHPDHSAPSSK

[10] = biological target: Neuronal acetylcholine receptor; alpha3/beta4 (Rattus norvegicus) (UniProt P04757+P12392); assay: Displacement of [3H]Epibatidine from rat alpha3beta4 nAChR at 10 uM; type: protein-complex assay
[11] = biological target: T2, Neuronal acetylcholine receptor; alpha3/beta4 (Homo sapiens, UniProt P30926+P32297); assay: Antagonist activity at human alpha3beta4 nAChR expressed in human SH-SY5Y cells assessed as inhibition of 86Rb+ efflux preincubated for 10 mins by liquid scintillation counting; type: functional, cell-based
T2 sequence (P30926 whole entry): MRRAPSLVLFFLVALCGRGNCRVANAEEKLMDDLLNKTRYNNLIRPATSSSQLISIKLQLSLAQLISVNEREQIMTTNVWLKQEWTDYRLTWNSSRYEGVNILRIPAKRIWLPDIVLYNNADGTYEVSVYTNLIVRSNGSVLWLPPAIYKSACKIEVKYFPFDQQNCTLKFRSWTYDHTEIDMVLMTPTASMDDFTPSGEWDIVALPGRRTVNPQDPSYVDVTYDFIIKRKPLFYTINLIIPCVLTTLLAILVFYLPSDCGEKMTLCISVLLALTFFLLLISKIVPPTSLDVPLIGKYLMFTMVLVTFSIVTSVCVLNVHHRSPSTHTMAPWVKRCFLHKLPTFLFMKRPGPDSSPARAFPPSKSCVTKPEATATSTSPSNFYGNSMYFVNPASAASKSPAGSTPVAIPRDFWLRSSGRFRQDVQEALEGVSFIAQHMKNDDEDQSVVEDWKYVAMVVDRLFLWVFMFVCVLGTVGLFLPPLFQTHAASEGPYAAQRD
T2 sequence (P32297 whole entry): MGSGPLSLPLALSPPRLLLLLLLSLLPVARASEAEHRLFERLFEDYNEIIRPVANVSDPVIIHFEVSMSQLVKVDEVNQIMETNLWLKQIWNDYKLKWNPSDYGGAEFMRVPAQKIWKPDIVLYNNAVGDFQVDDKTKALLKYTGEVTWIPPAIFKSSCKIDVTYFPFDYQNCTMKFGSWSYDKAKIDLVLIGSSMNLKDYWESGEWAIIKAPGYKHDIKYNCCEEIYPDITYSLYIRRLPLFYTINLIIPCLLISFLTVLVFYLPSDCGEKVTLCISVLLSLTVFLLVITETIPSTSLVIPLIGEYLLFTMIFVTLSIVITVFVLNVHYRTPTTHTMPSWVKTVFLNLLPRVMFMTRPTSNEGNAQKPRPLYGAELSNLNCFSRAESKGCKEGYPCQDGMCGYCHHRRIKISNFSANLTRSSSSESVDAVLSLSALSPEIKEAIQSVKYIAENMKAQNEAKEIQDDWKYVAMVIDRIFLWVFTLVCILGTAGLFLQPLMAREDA
Method in brief: (§1)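 Cells loaded with ⁸⁶Rb⁺ were pre-exposed to test drug for 10 min. Efflux was normalized to intracellular ⁸⁶Rb⁺ available at that step. Nonspecific efflux came from 100 µM mecamylamine or buffer. Inactivation IC50 was obtained by curve fit.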

[12] = biological target: T3, Neuronal acetylcholine receptor; alpha4/beta2 (Rattus norvegicus, UniProt P09483+P12390); assay: Displacement of [3H]Epibatidine from alpha4beta2 nAChR in rat brain; type: tissue-based
T3 sequence (P09483 whole entry): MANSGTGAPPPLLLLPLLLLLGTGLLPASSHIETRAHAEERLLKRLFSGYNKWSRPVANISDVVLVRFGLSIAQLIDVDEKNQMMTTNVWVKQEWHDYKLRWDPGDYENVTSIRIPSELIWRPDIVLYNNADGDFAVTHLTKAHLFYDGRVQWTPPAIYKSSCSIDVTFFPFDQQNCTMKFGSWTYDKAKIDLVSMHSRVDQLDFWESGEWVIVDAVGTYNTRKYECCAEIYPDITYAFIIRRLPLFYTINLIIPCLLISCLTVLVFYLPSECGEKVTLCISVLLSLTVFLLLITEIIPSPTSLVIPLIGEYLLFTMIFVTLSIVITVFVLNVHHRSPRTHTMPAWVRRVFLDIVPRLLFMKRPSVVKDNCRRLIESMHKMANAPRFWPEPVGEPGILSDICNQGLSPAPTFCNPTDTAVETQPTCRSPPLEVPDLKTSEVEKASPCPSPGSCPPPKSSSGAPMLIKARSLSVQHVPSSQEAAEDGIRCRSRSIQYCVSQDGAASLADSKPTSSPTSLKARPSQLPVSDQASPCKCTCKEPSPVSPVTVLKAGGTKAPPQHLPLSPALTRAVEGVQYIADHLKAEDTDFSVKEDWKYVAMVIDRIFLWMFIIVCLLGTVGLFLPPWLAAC
T3 sequence (P12390 whole entry): as the sequence (P12390 whole entry) above

[13] = biological target: T2, Neuronal acetylcholine receptor; alpha3/beta4; assay: Agonist activity at human alpha3beta4 nAChR expressed in human SH-SY5Y cells assessed as stimulation of 86Rb+ efflux preincubated for 10 mins by liquid scintillation counting; type: functional, cell-based
[14] = biological target: T4, Neuronal acetylcholine receptor; alpha4/beta2 (Homo sapiens, UniProt P17787+P43681); assay: Agonist activity at human alpha4beta2 nAChR expressed in human SH-EP1 cells assessed as stimulation of 86Rb+ efflux preincubated for 10 mins by liquid scintillation counting; type: functional, cell-based
[15] = system: Neuronal acetylcholine receptor alpha2/beta4 (Rattus norvegicus); assay: Displacement of [3H]Epibatidine from rat alpha2beta4 nAChR at 10 uM
[16] = biological target: T3, Neuronal acetylcholine receptor; alpha4/beta2; assay: Displacement of [3H]Epibatidine from rat alpha4beta2 nAChR; type: protein-complex assay
[17] = biological target: T4, Neuronal acetylcholine receptor; alpha4/beta2; assay: Antagonist activity at human alpha4beta2 nAChR expressed in human SH-EP1 cells assessed as inhibition of 86Rb+ efflux preincubated for 10 mins by liquid scintillation counting; type: functional, cell-based; method in brief: as §1
Mus musculus [18] = assay: Antidepressant activity in BALB/cJ mouse assessed as reduction of immobility time at 20 mg/kg, ip administered 30 mins before test measured over 6 mins trial by forced swim test; type: functional, organism-based; set-up: dose 20 mg/kg
[19] = biological target: T4, Neuronal acetylcholine receptor; alpha4/beta2; assay: Agonist activity at human low-sensitivity alpha4beta2 nAChR expressed in human SH-EP1 cells assessed as stimulation of 86Rb+ efflux preincubated for 10 mins by liquid scintillation counting relative to control; type: functional, cell-based
[20] = biological target: T4, Neuronal acetylcholine receptor; alpha4/beta2; assay: Antagonist activity at human alpha4beta2 nAChR expressed in human SH-EP1 cells assessed as inhibition of 86Rb+ efflux preincubated for 10 mins by liquid scintillation counting relative to control; type: functional, cell-based; method in brief: as §1
[21] = biological target: Neuronal acetylcholine receptor; alpha4/beta4 (Homo sapiens, UniProt P30926+P43681); assay: Binding affinity to alpha4beta4 nAChR; type: protein-complex assay
[22] = biological target: T4, Neuronal acetylcholine receptor; alpha4/beta2; assay: Agonist activity at human high-sensitivity alpha4beta2 nAChR expressed in human SH-EP1 cells assessed as stimulation of 86Rb+ efflux preincubated for 10 mins by liquid scintillation counting relative to control; type: functional, cell-based

T1 sequence (P02708 whole entry): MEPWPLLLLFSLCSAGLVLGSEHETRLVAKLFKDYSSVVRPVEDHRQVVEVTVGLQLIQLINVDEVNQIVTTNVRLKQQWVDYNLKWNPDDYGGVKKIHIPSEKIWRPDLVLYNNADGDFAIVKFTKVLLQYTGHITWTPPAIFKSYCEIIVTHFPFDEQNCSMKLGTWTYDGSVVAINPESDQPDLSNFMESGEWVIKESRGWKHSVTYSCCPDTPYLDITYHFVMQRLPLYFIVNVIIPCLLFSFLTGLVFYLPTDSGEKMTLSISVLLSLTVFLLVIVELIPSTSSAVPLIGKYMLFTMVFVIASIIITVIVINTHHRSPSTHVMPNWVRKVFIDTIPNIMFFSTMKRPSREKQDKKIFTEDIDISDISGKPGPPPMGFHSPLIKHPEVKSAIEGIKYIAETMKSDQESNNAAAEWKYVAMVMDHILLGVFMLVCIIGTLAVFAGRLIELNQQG
T1 sequence (P07510 whole entry): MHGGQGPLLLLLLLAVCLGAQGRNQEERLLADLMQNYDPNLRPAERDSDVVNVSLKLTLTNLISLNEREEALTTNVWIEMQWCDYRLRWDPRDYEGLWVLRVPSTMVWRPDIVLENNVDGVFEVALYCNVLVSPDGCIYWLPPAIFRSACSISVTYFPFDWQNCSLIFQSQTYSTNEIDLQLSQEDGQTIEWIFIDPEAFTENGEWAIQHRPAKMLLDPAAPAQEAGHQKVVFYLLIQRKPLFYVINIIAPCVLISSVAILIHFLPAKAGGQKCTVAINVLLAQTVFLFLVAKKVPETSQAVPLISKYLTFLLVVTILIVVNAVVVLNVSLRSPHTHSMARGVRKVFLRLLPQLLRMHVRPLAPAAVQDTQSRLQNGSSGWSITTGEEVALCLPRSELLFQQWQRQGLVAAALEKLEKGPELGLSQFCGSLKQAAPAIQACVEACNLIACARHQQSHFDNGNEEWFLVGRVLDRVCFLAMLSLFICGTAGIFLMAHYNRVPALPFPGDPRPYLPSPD
T1 sequence (P11230 whole entry): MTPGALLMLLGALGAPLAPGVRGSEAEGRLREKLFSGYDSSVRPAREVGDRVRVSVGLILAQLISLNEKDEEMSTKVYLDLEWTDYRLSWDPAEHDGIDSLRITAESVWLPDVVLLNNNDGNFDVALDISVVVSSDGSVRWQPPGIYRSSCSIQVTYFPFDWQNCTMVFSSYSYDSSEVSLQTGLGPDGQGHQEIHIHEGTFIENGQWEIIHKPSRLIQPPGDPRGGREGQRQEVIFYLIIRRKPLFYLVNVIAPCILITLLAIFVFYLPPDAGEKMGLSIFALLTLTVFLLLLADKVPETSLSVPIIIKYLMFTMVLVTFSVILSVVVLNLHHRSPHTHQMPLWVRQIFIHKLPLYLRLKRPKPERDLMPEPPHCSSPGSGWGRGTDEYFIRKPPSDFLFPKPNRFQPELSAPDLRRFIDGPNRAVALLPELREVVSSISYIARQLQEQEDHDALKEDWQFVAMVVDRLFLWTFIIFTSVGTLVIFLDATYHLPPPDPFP
T1 sequence (Q07001 whole entry): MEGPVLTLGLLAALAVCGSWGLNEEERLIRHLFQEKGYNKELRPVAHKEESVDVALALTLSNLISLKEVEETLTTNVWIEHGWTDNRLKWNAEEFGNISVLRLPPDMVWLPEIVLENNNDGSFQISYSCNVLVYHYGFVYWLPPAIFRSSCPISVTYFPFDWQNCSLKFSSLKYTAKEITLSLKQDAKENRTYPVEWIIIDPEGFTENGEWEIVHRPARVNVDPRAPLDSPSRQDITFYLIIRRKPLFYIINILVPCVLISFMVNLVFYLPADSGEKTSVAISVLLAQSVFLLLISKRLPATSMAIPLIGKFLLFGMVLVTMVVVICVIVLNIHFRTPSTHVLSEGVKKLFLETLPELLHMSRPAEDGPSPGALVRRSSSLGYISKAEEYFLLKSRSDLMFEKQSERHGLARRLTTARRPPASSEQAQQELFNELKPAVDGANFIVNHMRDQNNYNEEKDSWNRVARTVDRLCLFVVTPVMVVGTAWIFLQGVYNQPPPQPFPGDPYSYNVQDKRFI

| Compound | EC50 [3] | IC50 [7] | also measured |
| --- | --- | --- | --- |
| c1cncc(OC[C@@H]2CCN2)c1 | – | – | EC50 [1]: 0.8 µM; Ki [2]: 0.314 µM |
| CCc1cc(-c2cncc(OC[C@@H]3CCN3)c2)on1 | > 1 µM | > 1 µM | Activity (Mus musculus [4]): Active; Activity (Mus musculus [5]): Active; Activity (Mus musculus [6]): Active |
| FC(F)CCc1cc(-c2cncc(OC[C@@H]3CCN3)c2)on1 | > 1 µM | > 1 µM | Activity (Mus musculus [5]): Active; Activity (Mus musculus [6]): Active |
| c1ncc(-c2cc(CCN3CCOCC3)no2)cc1OC[C@@H]1CCCN1 | > 1 µM | > 1 µM | inhibition [8]: < 50%; Ki [9]: 0.575 µM; inhibition [10]: < 50%; IC50 [11]: > 1 µM; Ki [12]: 0.132 µM; EC50 [13]: > 1 µM; EC50 ([14]; read-out: pEC50 (converted)): > 0.1 µM; EC50 ([14]; sh-ep1, read-out: EC50): > 0.1 µM; inhibition [15]: < 50%; Ki [16]: 0.032 µM; IC50 [17]: > 0.1 µM |
| OCCc1cc(-c2cncc(OC[C@H]3NC[C@@H]4C[C@@H]43)c2)on1 | > 1 µM | > 1 µM | – |
| CN[C@H]1CC[C@@H](c2ccc(Cl)c(Cl)c2)c2ccccc21 | – | – | Activity (Mus musculus [18]): Active |
| CCc1cc(-c2cncc(OC[C@H]3NC[C@@H]4C[C@@H]43)c2)on1 | > 1 µM | > 1 µM | – |
| CCNC(=O)OCCc1cc(-c2cncc(OC[C@@H]3CCN3)c2)on1 | > 1 µM | > 1 µM | – |
| c1cnc2cc3c(cc2n1)[C@@H]1CNC[C@H]3C1 [VARENICLINE] | > 1 µM | – | Efficacy [19]: 34%; Imax [20]: 83%; Ki [21]: 0.11 µM; Efficacy [22]: 106% |
| O=C(Nc1ccccc1)OCCc1cc(-c2cncc(OC[C@@H]3CCCN3)c2)on1 | > 1 µM | > 1 µM | – |
| CN1CCC[C@H]1COc1cncc(-c2cc(CCO)no2)c1 | > 1 µM | > 1 µM | – |
| COCCc1cc(-c2cncc(OC[C@@H]3CCN3)c2)on1 | > 1 µM | > 1 µM | – |
| OCCCc1cc(-c2cncc(OC[C@@H]3CCCN3)c2)on1 | > 1 µM | > 1 µM | – |
| CN1CCC[C@H]1c1cccnc1 [NICOTINE] | > 1 µM | – | – |
| FC(F)(F)CCc1cc(-c2cncc(OC[C@@H]3CCN3)c2)on1 | > 1 µM | > 1 µM | – |
| CCNC(=O)OCCc1cc(-c2cncc(OC[C@@H]3CCCN3)c2)on1 | > 1 µM | > 1 µM | – |
| OCCc1cc(-c2cncc(OC[C@@H]3CCN3)c2)on1 | > 1 µM | > 1 µM | – |
| FCCCc1cc(-c2cncc(OC[C@@H]3CCN3)c2)on1 | > 1 µM | > 1 µM | Activity (Mus musculus [5]): Active; Activity (Mus musculus [6]): Active |
| OCCc1cc(-c2cncc(OC[C@@H]3CCCN3)c2)on1 | > 1 µM | > 1 µM | – |
| c1ncc(-c2cc(CCN3CCOCC3)no2)cc1OC[C@@H]1CCN1 | > 1 µM | > 1 µM | inhibition [8]: < 50%; Ki [9]: 0.117 µM; inhibition [10]: < 50%; IC50 [11]: > 1 µM; Ki [12]: 0.0263 µM; EC50 [13]: > 1 µM; EC50 ([14]; read-out: pEC50 (converted)): > 0.1 µM; EC50 ([14]; sh-ep1, read-out: EC50): > 0.1 µM; inhibition [15]: < 50%; Ki [16]: 0.011 µM; IC50 [17]: > 0.1 µM |
| O=C(Nc1ccccc1)OCCc1cc(-c2cncc(OC[C@@H]3CCN3)c2)on1 | > 1 µM | > 1 µM | – |
